Shown are actives, neighbours in structure and some others; about 3.5% of the full set was active somewhere.
Efa HMGR inh: inhibitors of E. faecalis class II HMGR, primary screen, biochemical, Enterococcus faecalis; HMG-CoA reductase (Enterococcus faecalis, mvaE); purified E. faecalis HMGR, NADPH absorbance 340 nm kinetic; inhibition, % at 10 µM; 190,000 tested, 0.41% active; AID 1066, 2008;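 active = inhibition above a set limit, the median over all tested compounds plus 3 SD, cut at about 9.5% in these data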;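 note: enzyme runs in reverse so mevalonate oxidation gives rising NADPH absorbance; 0% = complete reaction with DMSO and 100% = background rate lacking mevalonate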
Yeast life ext: compounds extending yeast replicative lifespan, primary screen, S. cerevisiae, OD615; inhibition of the nicotinamide effect, % at 10 µM; S. cerevisiae growth with nicotinamide; deaD strain in restrictive glucose medium; 130,000 tested, 0.68% active;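 active = inhibition above a set limit, placed 3 SD over the median of all compounds, cut at about 26% in these data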;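 note: 0% = nicotinamide-treated wells and 100% = cells grown without nicotinamide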
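System: Modified budding yeast, DeaD strain | Buffer or medium: Restrictive glucose medium | Also added: 1.5 mM nicotinamide | Doses: 10 µM single point, 0.25% DMSO | Schedule: 48 h compound exposure at 30 °C, humidified | Detection: Absorbance at 615 nm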
Yeast growth inh: growth inhibitors of yeast BB579 in restrictive medium, primary screen, yeast lifespan-shortening project, S. cerevisiae; OD615, 48 h; inhibition, % at 10 µM; 140,000 tested, 0.51% active;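 active = inhibition above a set limit, 3 SD over the mean compound inhibition, cut at about 44% in these data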
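Test system: DeaD yeast strain BB579 / Buffer or medium: restrictive glucose-based CSMM-D medium / Doses: single 10 µM dose / Schedule: 4 h cell preincubation, 48 h compound exposure, 30 °C humidified / Technique: culture absorbance at 615 nm / Controls: amphotericin B positive control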
MT stabilize HCS: microtubule stabilizers in HeLa cells, primary screen, imaging, high-content imaging | AID 2205, 2009 | HeLa tubulin immunostaining HCS, 24 h; share of cells brighter than vehicle mean+2SD | % tubulin-high responders, % at 10 µM | 200,000 tested, 0.83% active;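 active = plate Z-score above 3 for both tubulin-high and condensed-nucleus cell shares, with cell loss under 80%, at 10 µM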;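 note: anti alpha tubulin signal scored within the nucleus-defined area of each cell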
RAM network inh: inhibitors of the yeast RAM network, primary screen, dse1pr::URA3 reporter, 5-FOA selection; S. cerevisiae dse1pr::URA3 reporter, 5-FOA growth OD615, 2 d; analog-sensitive cbk1-as2 kinase mutant strain; inhibition, % at 50 µM; 190,000 tested, 1.8% active;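 active = inhibition above a set limit, 3 SD over mean compound inhibition, cut at about 8.4% in these data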;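 note: 0% = DMSO-only wells with no growth and 100% = 10 µM 1-NA-PP1 full growth; inhibition rescues growth on 5-FOA so higher OD means more RAM inhibition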
bCat nuc transl: modulators of beta-catenin nuclear translocation, primary screen, imaging, HeLa cells, immunofluorescence, high-content; nuclear translocation activity, % at 5 µM; 190,000 tested, 0.3% active;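 active = nuclear translocation activity above 50% at 5 µM, with a well cell count of 50 or more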;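 note: per-cell ratio of nuclear to cytoplasmic median beta-catenin stain intensity; plate controls were DMSO negative control for no effect and GSK-3 inhibitor IX positive control for full effect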
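Test system: human HeLa cell line; Doses: 5 µM primary, 0.02–20 µM confirmation; Incubation: 24 h compound exposure, 37°C; Detection: beta-catenin immunofluorescence imaging with DAPI; Read-out: beta-catenin nuclear/cytoplasmic ratio, % activation.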
An asterisk follows results filed as active; . = not tested or not shown.

SMILES	Efa HMGR inh	Yeast life ext	Yeast growth inh	MT stabilize HCS	RAM network inh	bCat nuc transl
CCc1ccc(S(=O)(=O)NC(=S)NC2CCCCC2)cc1	1.7	.	.	5.4	3.2	-0.3
Nc1nn(-c2ccccc2)c(N)c1N=Nc1cccc(F)c1	.	.	.	.	.	57.8*
Cc1cccc2sc(NS(C)(=O)=O)nc12	-5.7	.	.	2.5	0.9	-0.3
COc1ccccc1NC(=O)CSc1nnc(-c2ccco2)n1Cc1ccco1	-3.8	-6.7	-14.6	4.0	1.6	2.3
CCOC(=O)c1c(/N=C/c2cccc([N+](=O)[O-])c2O)sc(C)c1C	-7.1	-5.7	75.3*	4.2	-0.4	0.5
COc1cc(/C=C/C(=O)c2ccc(O)cc2)ccc1OCC#N	-3.5	-1.0	10.2	11.1*	1.1	-1.5
Cc1cc(Nc2ccc(Cl)cc2)n(-c2ccccc2)n1	-3.0	-5.5	-26.5	1.1	-0.9	-1.5
O=C(NCc1ccccc1Cl)NCc1ccccc1Cl	.	.	.	.	.	0.4
CCN(C)c1ccc(/C=N\n2nnnc2N)cc1	-6.1	-19.2	-28.8	24.7*	1.2	.
Cc1ccccc1S(=O)(=O)NC1=NCCCCC1	0.3	12.7	-22.9	14.5*	1.9	0.2
CCCC1=Nc2cc(C(=O)NCCCOCC)ccc2Sc2ccccc21	0.8	0.0	-23.1	15.0	4.0	104.7*
CN(C)C(=O)COC(=O)c1ccccc1NC(=O)c1ccco1	-2.9	.	.	1.8	1.2	-3.2
CC(C)(C)NC(=O)C(c1ccc(O)cc1)N(C(=O)CCC(=O)Nc1nccs1)c1ccc(F)cc1 (stereo not drawn)	-1.6	.	.	2.8	2.8	-1.4
Cc1ccc2c(c1)C(=O)CCCCC(=O)N2	.	.	.	.	.	0.1
CCn1c(CNc2ccc(Cl)cc2)nnc1SCC#N	3.6	.	.	.	0.2	-0.3
COC(=O)c1cc2ccsc2n1CC(=O)Nc1cc(Cl)ccc1OC	0.7	-4.4	-65.6	30.0*	1.6	.
Oc1c(Cl)cc(Cl)c2c1NCCC2	-0.1	-26.1	98.7*	4.3	-1.3	-1.1
O=C(Cc1ccccc1)NCc1ccc(-n2cccc2)cc1	-6.1	.	.	4.4	4.1	52.4*
COc1ccc(C(=O)c2oc3ccccc3c2NC(C)=O)cc1	-5.7	-11.2	-12.1	1.9	3.5	2.1
O=S(=O)(Nc1ccc(-c2nc3ccccc3o2)cc1)c1ccccc1	1.2	-7.2	45.7*	1.8	4.9	-0.7
COC(=O)c1ccccc1NC(=O)c1ccc(COc2cc(C)cc(C)c2)o1	-5.8	-3.3	-33.7	2.5	11.2*	-1.6
O=c1oc2ccccc2n1CCCCCn1c(=O)oc2ccccc21	-4.0	-12.4	-9.4	4.8	0.5	-2.6
CCN(CC)S(=O)(=O)c1ccc(N2CCOCC2)c(NC(=O)CC(C)(C)C)c1	.	.	.	.	.	0.1
O=S(=O)(Nc1nc(-c2sccc2Cl)cs1)c1cc(Cl)ccc1Cl	3.0	45.5*	-24.1	1.2	3.5	.
COc1cccc(CC2(CO)CCCN(Cc3cc(F)ccc3-n3cccn3)C2)c1 (stereo not drawn)	-4.6	.	.	5.1	0.9	0.1
SMILES	Efa HMGR inh	Yeast life ext	Yeast growth inh	MT stabilize HCS	RAM network inh	bCat nuc transl
Cc1cccc(C)c1OCCNC(=O)OCc1ccccc1	-7.4	.	.	6.6	-0.5	0.9
COc1ccc(C)cc1NC(=O)CSc1nnc(-c2ccccn2)n1Cc1ccco1	-2.5	-18.3	-32.8	7.7	3.3	0.7
COC(=O)C1=C(C)Nc2c(c(=O)n(C)c(=O)n2C)C1c1cccc(O)c1 (stereo not drawn)	.	.	.	.	.	-0.1
Cc1ccc(SC(c2ccc(C)cc2)C(Cn2cncn2)C(=O)c2ccccc2)cc1 (stereo not drawn)	-3.2	0.8	-20.9	1.8	11.4*	1.5
Cc1ccc2nc(-c3ccc(NC(=S)NC(=O)C(C)C)cc3)sc2c1	-4.9	-11.4	-23.0	1.7	1.6	-1.4
CCSc1nnc(NC(=O)c2cc(OC)c(OC)c(OC)c2)s1	-2.2	.	.	3.1	1.1	0.3
CC(C)(CO)CNC(=O)CCc1nnc(C2(c3ccc(Cl)cc3)CCC2)o1	-1.7	.	.	3.0	3.2	2.0
COc1cc(/C=N/Nc2snc(SC)c2C#N)ccc1O	-4.0	-23.0	-19.9	49.1*	4.5	23.5
Cc1cccc(C)c1N1CCN(C(=O)N2CCCCC2)CC1	14.4*	.	.	1.7	-0.9	-0.3
COc1cc(/C=C/C(=O)O)cc(S(=O)(=O)Nc2ccc3c(c2)OCO3)c1OC	-3.5	.	.	2.7	1.8	0.8
CN1CCc2cc3c(c4c2[C@H]1[C@H](O)c1ccccc1-4)OCO3	0.4	-5.1	62.1*	2.8	-0.1	.
COc1ccc(N2CCc3c(C)nc4c(OC)cccc4c32)cc1	-3.6	.	.	26.0*	1.2	104.0*
O=C(NCCCN1CCN(c2ccccc2F)CC1)Nc1ccccc1[N+](=O)[O-]	0.6	.	.	4.0	3.5	1.5
Cc1ccc(OCc2nnc(SCC(=O)c3ccccc3)n2-c2ccccc2)cc1	-0.6	.	-35.3	2.5	9.4*	-1.3
CCOC(=O)C1CCN(c2c(NCc3ccc(C(=O)Nc4ccc(C)cc4)cc3)c(=O)c2=O)CC1	.	.	.	.	.	0.2
NS(=O)(=O)c1ccc(Nc2nc3ccccc3nc2NS(=O)(=O)c2cccc([N+](=O)[O-])c2)cc1	-1.1	.	.	2.4	8.6*	0.7
CCCCCCOc1ccc(C(=O)O)cc1	.	.	.	.	.	-1.8
Cc1ccccc1Cc1c(C)nc2c(C(=O)NCc3ccco3)cnn2c1C	-1.0	-9.9	-46.1	4.9	10.4*	-3.0
CCn1c(/C(C#N)=N/O)nc2ccccc21	-0.4	2.8	-60.5	0.9	1.5	.
Cc1ccc(/C=N/NC(=O)CSc2nc3ccccc3c(=O)n2-c2ccccc2)s1	-3.3	-0.5	-13.3	8.9	2.6	-0.2
COc1cc(-n2c(N)c(C(=O)NCc3ccco3)c3nc4ccccc4nc32)cc(OC)c1OC	1.1	3.5	-27.1	8.3	11.0*	4.7
COc1ccccc1OCCCCCc1c(C)n[nH]c1C	4.2	-10.2	-31.3	1.5	1.1	-0.3
CCOC(=O)C1=C(COc2ccc(C)cc2)NC(=O)NC1c1cc(C)ccc1C (stereo not drawn)	-3.6	9.3	-26.4	5.6	6.3	-2.4

Screening data from PubChem BioAssay.
